The subject of one series is CYP3A4. The following applies: ref Yao et al., 2006; cited from earlier work.
A further series has as its system HIV-1NL-43. As to the kind of experiment: Antiviral activity in vitro, TZM-bl luciferase reporter assay. Format: cell-based. The following applies: for pIC50: Human immunodeficiency virus 1, TZM-bl, 48 h; for times more potent than free parent drug (IC50 ratio): TZM-bl cells, vs free FTC or free EVG. A general note: In a reporter assay the amount or activity of a reporter protein is the signal.

Series [1] is described as follows: Pharmacokinetic evaluation after intramuscular injection, plasma LC/MS. The class given is in vivo, CD-1 mice. The conditions noted are these: female, CD-1, mouse, im, 1000 mg/kg.
Series [2] is described as follows: Hydrolytic release curves, pH 7.4 PBS, 37 °C. The class given is physicochemical. The following applies: 1 mg/mL, UV-vis. A digest of the protocol:
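Test conjugates at 1 mg/mL were hydrolysed in 0.1 M phosphate-buffered saline, pH 7.4, with continuous stirring at 37 °C, in triplicate. Samples were taken at 1, 3, 7, 10, 14, 17, 21, 24, 28, 31, 35 and 42 days. Released parent drug was measured by UV absorbance at 300 nm or 320 nm, depending on the drug. Data are mean ± standard deviation (n = 3).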

The conditions of series [3]: ref Ho et al., 2018; cited from earlier work.
Another series deals with HIV. The following applies: ref Agarwal et al., 2013; cited from earlier work.

pIC50: −log10 of the molar value.

Regarding `CC/C=C\C/C=C\C/C=C\C/C=C\C/C=C\C/C=C\CCC(=O)O` [DHA (Docosahexaenoic acid), Docosahexaenoic acid], in the series on CYP3A4, the “inhibitory potency against CYP3A4 among available PUFA options” value was “greater inhibitory potency”.
On to `COc1cc2c(cc1Cc1cccc(Cl)c1F)c(=O)c(C(=O)O)cn2[C@H](CO)C(C)C` [EVG (Elvitegravir), Elvitegravir], for which the pIC50 (as a rule, the negative decadic logarithm of the IC50, by convention in mol/L) in the series with HIV-1NL-43 was 4.51. In addition, in series [1], the AUC(0-t) (as a rule, the area under the concentration-time curve up to a stated or last time point) is 48300 ng·h/mL; the Cmax (commonly the highest concentration seen after dosing) is 1750 ng/mL; the half-life (commonly how long it takes for the measured level to halve) was 9.75 h; the k el was 1.97e-05 s⁻¹.
With `CC/C=C/C/C=C/C/C=C/C/C=C/C/C=C/C/C=C\CCC(=O)OCC(C(C)C)n1cc(C(=O)O)c(=O)c2cc(Cc3cccc(Cl)c3F)c(OC)cc21` (stereo not shown) [EVG-DHA, 6-(3-chloro-2-fluorobenzyl)-1-(1-(((4Z,7E,10E,13E,16E,19E)-docosa-4,7,10,13,16,19-hexaenoyl)oxy)-3-methylbutan-2-yl)-7-methoxy-4-oxo-1,4-dihydroquinoline-3-carboxylic acid], in series [2], the “period of sustained drug release” value amounted to 30 days. In addition, in the series on HIV-1NL-43, the pIC50 was 6.85 and the “times more potent than free parent drug (IC50 ratio)” value is on record as ~ 220 times.
Regarding `Nc1nc(=O)n([C@@H]2CS[C@H](CO)O2)cc1F` [FTC (Emtricitabine), Emtricitabine], the pIC50 in the series on HIV-1NL-43 is 4.76. Moreover, in series [1], the AUC(0-t) was 127000 ng·h/mL, the Cmax was found to be 41000 ng/mL, the half-life is 54.7 h and the k el was 3.61e-06 s⁻¹.
`CC/C=C/C/C=C/C/C=C/C/C=C/C/C=C/C/C=C/CCC(=O)OC[C@@H]1O[C@H](n2cc(F)c(N)nc2=O)CS1` [FTC-DHA, ((2R,5S)-5-(4-amino-5-fluoro-2-oxopyrimidin-1(2H)-yl)-1,3-oxathiolan-2-yl)methyl (4E,7E,10E,13E,16E,19E)-docosa-4,7,10,13,16,19-hexaenoate]: the “period of sustained drug release” value in series [2] is recorded as 21 days. In the series with HIV-1NL-43, the pIC50 is 5.86 and the “times more potent than free parent drug (IC50 ratio)” value is ~ 12 times.
Consider `C=C1[C@H](CO)[C@@H](O)C[C@@H]1n1cnc2c(=O)[nH]c(N)nc21` [entecavir], for which the “active antiretroviral released within the first hour” value in series [3] is recorded as 15–41%.
For the compound `CCCCCCCCCCCCCC(=O)OC[C@@H]1O[C@H](n2cc(F)c(N)nc2=O)CS1` [myristoylated FTC conjugate], the “higher anti-HIV activity compared to FTC alone” value in the series with HIV was 24 times.

The values above are taken from paper PMC6583897 (International journal of pharmaceutics, 2018).
